“Also recorded” adds a separate entry of the source. Values belong to the molecule of their own block, whether it stands above or below them. Primed or numbered codes have the meaning given here. No end group written: not given here. 5FAM′ = 5-carboxyfluorescein
What was measured:
[1] = target: T1, CHIP (Homo sapiens, UniProt Q9UNE7); assay: Fluorescence polarization; type: binding; conditions: FP, 20 nM tracer, Figure 2
T1 sequence (Q9UNE7 1-303): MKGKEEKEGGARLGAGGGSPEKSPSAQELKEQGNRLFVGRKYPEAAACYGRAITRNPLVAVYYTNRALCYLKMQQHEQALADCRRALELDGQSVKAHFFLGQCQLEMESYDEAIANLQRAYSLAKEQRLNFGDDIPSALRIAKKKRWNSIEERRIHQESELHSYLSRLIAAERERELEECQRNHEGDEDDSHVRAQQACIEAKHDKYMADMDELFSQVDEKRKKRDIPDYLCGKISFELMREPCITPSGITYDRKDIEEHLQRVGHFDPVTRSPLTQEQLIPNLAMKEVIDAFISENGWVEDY

[2] = target: T1, CHIP; assay: Biolayer interferometry; type: binding; conditions: for Binding to CHIP (in words): BLI, Figure 1d / Figure 5
[3] = 15N relaxation measurements, oligomeric state; type: physicochemical; conditions: 15N relaxation experiments
[4] = test system: CHIP; assay: 1D 15N NMR relaxation of Hsc70 with or without CHIP; parameters: species or system Human; conditions: 15N relaxation
Outline: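 15N-labelled full-length Hsc70 with uncleaved N-terminal His tag, 67 µM in 50 mM K2PO4, 200 µM NRLLLTG, 1 mM ADP, 5 mM MgCl2, 10 mM KCl, 0.02% NaN3, pH 7.2, 25 °C, with or without CHIP, at 800 MHz. 1D 15N R1 (10 h) and R2 (4.5 h) experiments were run, plus CSA/dipolar cross-correlated relaxation (T 10.2 ms). The 9.6–8.6 and 8.6–7.8 ppm regions were integrated and fitted single-exponentially, with jackknife errors.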

[5] = test system: CHIP; assay: 1H-15N TROSY NMR of 15N-labeled Hsc70 with CHIP; type: binding, Human; conditions: for Change of C-terminal resonances on CHIP binding (in words): residues 639-646 (GPTIEEVD)
Outline: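 800 MHz TROSY of 15N full-length Hsc70 (uncleaved His tag) in 50 mM K2PO4, 110 µM NRLLLTG, 1 mM ADP, 5 mM MgCl2, 10 mM KCl, 0.02% NaN3, pH 7.2. Spectra: Hsc70 alone at 100 µM (12 h); Hsc70:CHIP 57:21 µM and 40:30 µM (52 h each); 67 µM 1:1 with CHIP; 60 µM 1:1:1 with UbcH5. Tail assigned from 250 µM triple-labelled Hsc70(391–646) 3D spectra at 30 °C.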

[6] = target: T2, CHIP (C-terminus of Hsc70 Interacting Protein), full-length human (human, UniProt Q9UNE7 1-303); assay: fluorescence polarisation
T2 sequence (looked up): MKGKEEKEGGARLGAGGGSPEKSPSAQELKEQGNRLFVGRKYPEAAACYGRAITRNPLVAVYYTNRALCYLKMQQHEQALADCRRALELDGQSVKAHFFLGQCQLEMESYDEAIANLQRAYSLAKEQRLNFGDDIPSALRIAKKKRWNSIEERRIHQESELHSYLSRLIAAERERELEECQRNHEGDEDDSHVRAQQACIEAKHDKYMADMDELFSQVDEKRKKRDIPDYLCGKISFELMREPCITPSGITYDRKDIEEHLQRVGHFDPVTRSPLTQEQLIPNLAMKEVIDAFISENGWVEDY

Binding / affinity of fluorescent probes for CHIP (in words) [1]: no affinity for CHIP
Binding / affinity of fluorescent probes for CHIP (in words) ([1]; listed as DVEEM): had no affinity for CHIP
Molecule: 5FAM-DVEEM

Molecule: 5FAM-MEEVD
Binding / affinity of fluorescent probes for CHIP (in words) [1]: nearly identical affinity to the longer peptide
Binding / affinity of fluorescent probes for CHIP (in words) ([1]; listed as MEEVD): binds with affinity equal to that of the longer probe

Molecule: Hsc70ΔEEVD: Hsc70 mutant lacking the EEVD sequence
Binding to CHIP (in words) [2]: Neither the Hsc70ΔSBD, nor the Hsc70ΔEEVD mutant displayed any ability to bind CHIP; also recorded: cannot bind CHIP

Molecule: NBD: nucleotide-binding domain, Hsc70 residues 1–383
Binding to CHIP (in words) ([2]; listed as Hsc70ΔSBD): Neither the Hsc70ΔSBD, nor the Hsc70ΔEEVD mutant displayed any ability to bind CHIP; also recorded: cannot bind CHIP

Molecule: SBD: substrate-binding domain, Hsc70 residues 391–646
Oligomeric state (in words) [3]: dimeric

Molecule: wtHsc70: Human full-length Hsc70 (HspA8; 1–646)
Rotational correlation time of structured area with vs without CHIP (in words) [4]: not increased upon binding to CHIP
Hsc70-CHIP binding stoichiometry ([2]; Hsc70 per CHIP): two molecules of Hsc70
Kd ([2]; abstract, binding of Hsc70 to CHIP): ~60 nM
Slower dissociation than C-terminal peptide ([2]; koff, wtHsc70 vs C-terminal peptide): ~ 5 fold
Apparent molecular weight of the Hsc70-CHIP complex ([2]; two molecules of Hsc70 and CHIP homodimer): 210 kDa
Increase in binding free energy relative to isolated C-terminal peptide ([2]; wtHsc70 vs C-terminal peptide): 1.08 kcal/M
Extra binding free energy beyond EEVD ([2]; wtHsc70 vs isolated peptide): 1.08 kcal/mol
Oligomeric state (in words) [3]: monomeric at 100 µM
Change of TROSY spectrum on addition of UbcH5c or excess CHIP (in words) ([5]; 1:1:1 15N Hsc70, CHIP and UbcH5c, 60 µM, or excess CHIP (data not shown)): does not further change the spectrum
Change of TROSY spectrum on CHIP binding (in words) ([5]; 800 MHz, ADP and NRLLLTG bound state, pH 7.2, 25°C, 1:1 wtHsc70:CHIP): barely distinguishable from that of wtHsc70 alone
Change of resonances of residues 616–636 on CHIP binding (in words) ([5]; assigned upstream residues 616–636 of unstructured tail): remained visible and relatively unaffected by the presence of CHIP
Change of C-terminal resonances on CHIP binding (in words) [5]: progressively disappear upon complex formation; also recorded: disappear from the wtHsc70 NMR spectrum
Change of C-terminal resonances on CHIP binding (in words) ([5]; listed as Hsc70): disappear from the NMR spectrum

Kd [6]: 1500 ± 76 nM
Molecule: {5FAM′}-MEEVD [5FAM-MEEVD]

binding result [6]: binds
Molecule: {5FAM′}-DDTSRMEEVD [5FAM-DDTSRMEEVD (Hsp90α-derived C-terminus, residues 723-732)]
